# ADAM17 inh: ADAM17 inhibitors, primary screen, biochemical, QFRET | inhibition, % at 6.95 µM | AID 720648, 2013 | Disintegrin and metalloproteinase domain-containing protein 17 (Homo sapiens), P78536 | recombinant ADAM17, EDANS/DABCYL FRET peptide cleavage | actives 0.83% (n = 370,000);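 active means inhibition above the mean of compounds lying between control limits plus 3 SD, set per campaign, cut at about 8.5% in these data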;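 further: 0% = DMSO-only wells as the low control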
# SENP1 inh: human SENP1 catalytic domain inhibitors, primary screen, biochemical, FRET, uHTS; Sentrin-specific protease 1 (Homo sapiens), Q9P0U3; recombinant SENP1 catalytic domain, CyPet-SUMO1-YPet FRET cleavage; inhibition, % at 10 µM; actives 0.21% (n = 360,000); AID 624204, 2012;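 active means inhibition at least 30% at 10 µM, raw YFP signal under a set limit, fluorescence ratio 0.5 to 1.5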;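 further: 0% = enzyme with DMSO and 100% = no enzyme wells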
# Target sequence (Q9P0U3 419-644 limits assumed): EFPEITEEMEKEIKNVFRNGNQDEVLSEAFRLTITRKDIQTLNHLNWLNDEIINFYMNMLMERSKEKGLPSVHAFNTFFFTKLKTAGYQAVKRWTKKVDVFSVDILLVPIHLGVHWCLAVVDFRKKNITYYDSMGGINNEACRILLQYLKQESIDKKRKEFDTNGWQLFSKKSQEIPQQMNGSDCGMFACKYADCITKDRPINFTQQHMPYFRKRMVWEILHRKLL
#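 Compound: 10 µM single point, 0.5% DMSO; Test system: hSENP1 catalytic domain, recombinant; Timing: 50 min reaction at room temperature; Technique: FRET, CFP and YFP emission; Control set: no-enzyme wells low, DMSO-plus-enzyme wells high control.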
# ADAM10 inh: human ADAM10 inhibitors, primary screen, biochemical, QFRET, HTS | recombinant ADAM10, EDANS/DABCYL FRET peptide cleavage, 3 h | inhibition, % at 7 µM | actives 0.62% (n = 370,000) | AID 720582, 2013;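 active means inhibition above a per-campaign cutoff equal to the mean of compounds falling between control-based bounds plus 3 SD, cut at about 20% in these data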;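 further: 0% = DMSO wells while the 100% control is not disclosed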
# FAS-TE inh: FAS thioesterase domain inhibitors, primary screen, biochemical, fluorescence intensity, uHTS. Fatty acid synthase (Homo sapiens), P49327. recombinant FAS-TE, OMFH fluorogenic substrate, fluorescence endpoint. inhibition, % at 15 µM. actives 0.67% (n = 360,000);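 active means compounds whose normalised, plate-corrected inhibition of enzyme fluorescence in the single-dose primary screen is 50% or more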;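 further: 0% = DMSO with enzyme and 100% = substrate without enzyme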
# ADAM10 ctr: ADAM10 inhibitors, counter-screen for ADAM17 exosite inhibitor project, biochemical, FRET, human ADAM10. shares compounds with ADAM17 inh. recombinant ADAM10, EDANS/DABCYL FRET peptide cleavage, 3 h. inhibition, % at 6.95 µM. actives 47% (n = 2,900);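 active means mean inhibition over the triplicate runs exceeds the activity threshold set in the earlier primary screen, cut at about 20% in these data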;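 further: 0% = DMSO wells and 100% = marimastat wells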
# ADAM17 confirm: ADAM17 inhibitors, hit retest, confirmation, biochemical, QFRET peptide cleavage | shares compounds with ADAM17 inh | recombinant ADAM17, EDANS/DABCYL QFRET peptide cleavage | inhibition, % at 6.95 µM | actives 65% (n = 2,900);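 active means mean inhibition across replicates above the hit cutoff set in the primary screen, cut at about 8.5% in these data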;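 further: 0% = DMSO wells and 100% = marimastat wells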
# * hit, by the source's call; x = no result shown. Sampled rows, rich in hits. Any-hit rate of the full collection: about 1.9%.
SMILES,ADAM17 inh,SENP1 inh,ADAM10 inh,FAS-TE inh,ADAM10 ctr,ADAM17 confirm
CN(C)c1ccc(/C=N\NC(=O)c2cccc(S(=O)(=O)N(C)C)c2)cc1,5,x,2,x,x,x
CC(C)C(c1nnnn1Cc1ccccc1)N1CCN(Cc2ccco2)CC1 (configuration not stated),-4,-1,-9,-5,x,x
O=C(COC(=O)COc1ccc(Br)cc1)NCc1ccc2c(c1)OCO2,3,7,1,-7,x,x
Cc1ccc(S(=O)(=O)N2[C@@H](c3ccc(C(C)(C)C)cc3)C(C(=O)O)=CC[C@H]2c2cccc(Cl)c2)cc1,1,0,13,28,x,x
C[C@H](CO)N1C[C@H](C)[C@@H](CN(C)S(=O)(=O)c2cccs2)Oc2ccc(NC(=O)Nc3ccc(C(F)(F)F)cc3)cc2C1=O,8.7*,1,29*,19,40*,23*
OC1OC2COC(c3ccccc3)OC2C(O)C1O (configuration not stated),1,x,-8,x,x,x
Cc1ccc(C)c(OCCC(=O)Nc2cccc(S(=O)(=O)N3CCCCC3)c2)c1,9.3*,3,18,30,40*,21*
CCCCN1C[C@@H](COCc2ccccc2)Oc2cccc(F)c2S1(=O)=O,3,x,18,x,x,x
O=C(c1ccc(C(F)(F)F)cc1)N1CCC(=O)N(C(COCc2ccccc2)Cc2ccccc2)CC1 (configuration not stated),3,3,3,32,x,x
CN1CCN(c2nc3ccccn3c(=O)c2/C=C(\C#N)S(=O)(=O)c2ccc(Cl)cc2)CC1,-40,-30,-95,25,x,x
O=C(COC(=O)/C=C/c1ccc(OC(F)F)cc1)Nc1ccc(S(=O)(=O)N2CCCC2)cc1,9.8*,0,18,13,18,13*
Cc1cccc(OCCC(=O)Nc2ccc(C)c(S(=O)(=O)N3CCCCC3)c2)c1,14*,0,26*,21,36*,18*
O=C1OC(c2ccccc2)(c2ccc3cc(O)ccc3c2)c2ccccc21 (configuration not stated),10*,0,19,30,25*,13*
Cc1ccc(Cl)c(NC(=O)COC(=O)CNS(=O)(=O)/C=C/c2ccccc2)c1Cl,9.1*,-4,7,-8,-4,2
O=C(Nc1ccccc1)N1CCCC(c2nc(-c3ccc(F)cc3)no2)C1 (configuration not stated),-3,2,-3,11,x,x
COc1ccc([N+](=O)[O-])cc1N1C(=O)c2cccnc2C1=O,2,0,6,-1,x,x
Cc1ccc(NC(=O)Nc2cccc([N+](=O)[O-])c2)cc1F,7,1,12,43,x,x
CCN(C[C@H]1N[C@@](C)(C(=O)OC)[C@H]2C(=O)N(Cc3ccccc3)C(=O)[C@@H]12)S(=O)(=O)c1ccc(C(C)(C)C)cc1,9.4*,1,15,20,21*,13*
COc1cc(/C=C2\SC(=S)N(C(C(=O)O)c3ccccc3)C2=O)ccc1O (configuration not stated),0,-47,-1,-4,x,x
Cc1ccccc1S(=O)(=O)Cc1ccc(C(=O)N2CC(C)CC(C)C2)o1 (configuration not stated),3,-3,-4,-2,x,x
CC1(C(=O)Nc2ccc(Cl)c(Cl)c2)CCN1C(=O)C1CCCCC1 (configuration not stated),10*,-1,-1,35,9,9.9*
O=[N+]([O-])c1ccc(Nc2ccc(F)cc2)nc1,10*,-8,3,0,3,5
C[C@H]1NC(=O)[C@]2(C)[C@@H](c3ccccc3)[C@H]3COc4ccccc4[C@H]3N2C1=O,-3,-2,-4,-7,x,x
COc1ccc(NC(=O)C2CCN(S(=O)(=O)c3c(C)noc3/C=C/N(C)C)CC2)cc1,10*,1,-2,-2,16,11*
O=C(CCc1ccccc1)N[C@H]1[C@@H](OC(=O)C2CC2)CCC[C@@]12C(=O)N(Cc1ccccc1)c1ccccc12,5,x,13,x,x,x
SMILES,ADAM17 inh,SENP1 inh,ADAM10 inh,FAS-TE inh,ADAM10 ctr,ADAM17 confirm
CCN(C(=O)c1ccc2c(=O)n3c(nc2c1)CCCCC3)c1ccc(F)cc1,-3,0,6,1,x,x
CC(C)COc1cccc(C(=O)Nc2cc(S(=O)(=O)N3CCOCC3)ccc2N2CCCC2)c1,11*,-1,-6,21,21*,11*
COC(=O)c1c(NC(=O)Cn2nc(C(F)F)cc2C(F)F)sc(C)c1C,3,-1,13,24,x,x
Cc1cc(OCC(=O)OCC(=O)NCc2ccc3c(c2)OCO3)ccc1Cl,11*,2,-5,-5,9,9.1*
CCCCc1c(-c2ccc(F)cc2F)ncn1CCc1ccccc1OC,6,-2,15,20,x,x
COC(=O)c1cccc(C(=O)N2CCCC(Nc3ccc(C)c(C)c3)C2)c1 (configuration not stated),11*,-1,10,0,18,7
Clc1ccc(CN2CCN(N=Cc3ccncc3)CC2)cc1,2,x,3,x,x,x
CCOC(=O)c1c(C)[nH]c(C(=O)OCc2ccccc2)c1C,8.8*,-6,13,8,12,8.9*
C=CC[C@H]1CC(C)=C[C@H](CC=C)N1C(=O)c1cc(COc2ccccc2SC)on1,9.4*,-3,13,21,29*,14*
O=C(CN1CCN(c2ccc(O)cc2)CC1)Nc1cc(S(=O)(=O)N2CCCC2)ccc1Cl,1,2,3,-25,x,x
O=C1N(CC[C@@H](O)c2ccccc2)CCC12CCC(c1ccccc1)CC2 (some centres not stated),2,x,5,x,x,x
COc1cccc(NC(=S)N/N=C2/CCCCc3ccccc32)c1,9.2*,2,8,16,8,5
CC(=O)C[C@H](O)CC(=O)[C@@H]1OC(=O)CCCCC/C=C/Cc2ccccc21,8.8*,2,13,-8,1,-1
CCCC(=O)Nc1ccc(S(=O)(=O)N2CCCC2)cc1,2,2,6,-10,x,x
COc1ccc(C(=S)N2CCN(c3ccccc3C)CC2)cc1,9.4*,3,8,19,9,7
COc1ccc(CC(=O)N2CCC(Nc3nc4ccccc4n3Cc3ccc(F)cc3)CC2)cc1,11*,1,13,9,21*,12*
Cc1ccc(Cn2c(C(CO)Nc3nc(-c4ccc(Cl)c([N+](=O)[O-])c4)cs3)nc3ccccc32)cc1 (configuration not stated),17*,0,20,50,16,9.7*

# High-throughput results: PubChem BioAssay, several laboratories
